Screening results: PubChem, several laboratories
OPRM1-OPRD1 ag: agonists of human mu-delta opioid receptor heterodimerization; P35372+P41143; cells, OPRM1-OPRD1 heterodimerization, luminescence; activation, % at 9.3 µM; actives 0.3% (n = 340,000); in the data active means activation above about 18%;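 further: 0% = vehicle-treated cells and 100% = reference agonist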
Arr AP2 block: blocks beta-arrestin peptide binding to AP2 adaptin. FITC-arrestin peptide / GST-AP2 beads, flow cytometry; AP2 beta2 appendage carries R879A mutation. actives 0.31% (n = 340,000). inhibition, % at 10 µM;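 active means inhibition above a set limit, near 3 SD of compounds lacking own fluorescence, cut at about 54% in these data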;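 further: plate controls were DMSO wells for no effect and 5 µM unlabelled arrestin peptide for full effect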
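System: GST-AP2 R879A glutathione beads; medium: PBS, Tween 20 0.05%, BSA 0.1%; reagent: fluorescein-tagged arrestin peptide at 50 nM final; schedule: pre-incubation 12 min, peptide binding 1 h, room temperature; detection: flow cytometry, FL1 (488/535 nm); read-out: inhibition as reduced fluorescein signal on beads, percent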
HTR5A inv ag: HTR5A inverse agonism, opioid heterodimer counter-screen; AID 504634; inhibition, % at 9.3 µM; actives 0.083% (n = 340,000); HTR5A cell line, luminescence; in the data active means inhibition mostly above about 23%, no sharp cut-off; inactive means mostly below about 18%;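 further: 0% = cells with DMSO and 100% = no-cell wells with DMSO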
OPRM1-OPRD1 inv: inverse agonist of human OPRM1-OPRD1 heterodimerization; P35372+P41143; cell-based MOR-DOR heterodimer luminescence, inverse agonism; inhibition, % at 9.3 µM; actives 0.21% (n = 340,000); AID 504357; in the data active means inhibition above about 22%, passing the limit was not always enough;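 further: 0% = cells with DMSO and 100% = wells without cells with DMSO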
HTR5A ag ctr: counter-screen for OPRM1-OPRD1 agonists: human HTR5A agonism; HTR5A agonist assay, luminescence, cell-based; activation, % at 9.3 µM; actives 0.61% (n = 340,000); AID 504692; in the data active means activation mostly above about 9.5%, no sharp cut-off; inactive means mostly below about 7.6%;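 further: 0% = cells with vehicle only and 100% = reference agonist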
DAGLB inhibitor: diacylglycerol lipase beta (human) inhibition | inhibition, % at 5.17 µM | HEK293T DAGLB membrane lysate, EnzChek fluorogenic substrate | AID 504411 | actives 0.059% (n = 340,000); in the data active means inhibition above about 34%;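 further: 0% = enzyme with vehicle and 100% = wells lacking enzyme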
Target sequence (Q8NCG7 whole entry, looked up): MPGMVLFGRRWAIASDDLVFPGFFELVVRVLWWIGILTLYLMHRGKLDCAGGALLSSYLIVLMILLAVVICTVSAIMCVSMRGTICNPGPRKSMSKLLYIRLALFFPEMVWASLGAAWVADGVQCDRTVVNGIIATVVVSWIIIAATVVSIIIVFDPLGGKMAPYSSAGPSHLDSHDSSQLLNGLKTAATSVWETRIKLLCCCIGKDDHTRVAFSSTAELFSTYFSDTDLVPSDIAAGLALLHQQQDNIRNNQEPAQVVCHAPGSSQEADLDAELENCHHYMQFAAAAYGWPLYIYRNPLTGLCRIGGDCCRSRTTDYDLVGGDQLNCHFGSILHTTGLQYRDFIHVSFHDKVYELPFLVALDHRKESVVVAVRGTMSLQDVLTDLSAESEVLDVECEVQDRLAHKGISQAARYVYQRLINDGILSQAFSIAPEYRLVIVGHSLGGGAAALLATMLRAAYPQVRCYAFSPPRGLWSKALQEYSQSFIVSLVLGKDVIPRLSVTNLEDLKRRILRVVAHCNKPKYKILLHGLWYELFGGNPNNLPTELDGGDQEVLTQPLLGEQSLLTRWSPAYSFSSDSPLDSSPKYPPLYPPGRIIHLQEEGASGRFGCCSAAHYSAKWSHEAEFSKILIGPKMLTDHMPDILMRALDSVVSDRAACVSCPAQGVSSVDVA
Arr AP2 CP1: human beta-arrestin and AP2 interaction inhibition, cherry pick | shares compounds with Arr AP2 block | GST-AP2 beads, FITC arrestin peptide binding, flow cytometry; GST-fused beta2-adaptin appendage, R879A mutant | inhibition, % at 10 µM | actives 2% (n = 1,300) | AID 504908;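 active means inhibition above a set limit, roughly 3 SD of non-fluorescent compound noise, cut at about 38% in these data; inactive means inhibition at or below that limit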;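 further: loss of bead fluorescence from 50 nM FITC arrestin peptide bound to appendage; 0% = negative control wells and 100% = excess unlabelled arrestin peptide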
GST GSH counter: disrupts GST binding to glutathione beads, arrestin-AP2 artifact | shares compounds with Arr AP2 block | GST-fluorescein binding to GSH beads, fluorescence, counter-screen | inhibition, % at 10 µM | actives 2% (n = 1,300);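 active means inhibition above 50%, about 3 SD of the inhibition seen with non-fluorescent compounds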;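 further: fluorescein maleimide labelled GST captured on 4 micron glutathione beads; higher means more loss of bead fluorescence from quenching or blocked binding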
* marks the source's active call; other numbers are inactive results; . = no result shown. Hits are enriched below; roughly 1.4% of the tested compounds scored in any of these assays.

SMILES	OPRM1-OPRD1 ag	Arr AP2 block	HTR5A inv ag	OPRM1-OPRD1 inv	HTR5A ag ctr	DAGLB inhibitor	Arr AP2 CP1	GST GSH counter
COc1ccccc1CN1CC(C(=O)NCc2cc(F)cc(C(F)(F)F)c2)CCC1=O (stereo unspecified)	-2.4	-0.8	12.2	12.4	-1.0	-0.6	6.0	0.1
COc1ccc(OCC(=O)Nc2cc3oc4ccccc4c3cc2OC)cc1	-1.9	28.0	11.9	11.9	-1.4	-6.9	1.2	19.0
CCOC(=O)c1cc(OCC)c2c(ccc3cc(OC)ccc32)n1	.	.	.	.	.	-7.0	.	.
COc1ccc(S(=O)(=O)Nc2ccc3c(c2)C(=O)N([C@H](C)CO)C[C@H](C)[C@@H](CN(C)C(=O)Nc2ccc(C(F)(F)F)cc2)OCCCC[C@H](C)O3)cc1	.	.	.	.	.	-3.8	.	.
CCN(C(=O)Cn1cnc2c1c(=O)n(C)c(=O)n2C)C1CCCCC1	.	60.9*	.	.	.	-0.4	-2.1	-11.6
CCc1ccc2[nH]c(=O)c(CN(CCN(CC)CC)C(=S)NCc3ccco3)cc2c1	3.2	55.3*	-6.0	-17.6	1.8	2.7	9.3	-6.9
COC1OCC(O)C(NC(=O)N(C)N=O)C1O (stereo unspecified)	.	.	.	.	.	-2.4	.	.
O=C(Nc1ccccc1SC(=O)c1ccccc1)c1ccccc1	.	.	.	.	.	-1.8	.	.
CCOC(=O)C1CCN(c2cc3c(cc2NC(=O)c2cc(OC)ccc2Br)n(C)c(=O)n3C)CC1	2.1	-1.5	3.9	-10.7	0.9	-0.1	-3.8	-6.8
COCOCCn1cc(CN2CCS(=O)(=O)N(Cc3ccc(-c4ccc(F)nc4)cc3)C(CC(C)C)C2=O)nn1 (stereo unspecified)	.	.	.	.	.	-2.6	.	.
O=C(N/N=C/c1ccc(Br)s1)c1ccco1	0.6	-3.7	3.5	-2.7	-1.4	-2.8	.	.
O=C(Nc1cccc(C(=O)O)c1)/C(=C\c1cccc([N+](=O)[O-])c1)NC(=O)c1ccc(Br)cc1	.	.	.	.	.	7.9	.	.
O=C(CC12CC3CC(CC(C3)C1)C2)N1CCOCC1	0.8	0.6	-9.7	-3.2	-3.9	-0.4	.	.
COc1cc2c(cc1NC(=S)Nc1ccccc1C)oc1ccccc12	3.6	1.1	8.6	-18.0	-2.0	-2.9	.	.
Oc1ccccc1C=NN=C1c2ccccc2-c2ccccc21	-5.3	23.2	15.2	23.2	-4.0	-5.5	.	.
COc1cc(NC(C)CCCN)c2nc(C)ccc2c1Oc1ccc(F)cc1 (stereo unspecified)	.	.	.	.	.	-3.4	.	.
Clc1ccccc1CN1CCN(c2ncccn2)CC1	-0.2	58.1*	-3.3	1.1	0.9	-0.2	-10.1	-0.8
CCN(CC(=O)Nc1ccc(NC(C)=O)cc1)C(=O)C1(c2ccc(Cl)cc2)CCC1	.	.	.	.	.	-8.2	.	.
CC(=O)Nc1cccc(NC(=O)Nc2ccc(C(C)=O)cc2)c1	0.1	-6.0	-0.6	-0.8	-2.7	0.1	.	.
CCC1=[N+](CC(=O)c2ccc(C)cc2)CCn2c(C)ccc21	-1.0	5.2	11.0	4.9	0.7	-0.8	.	.
COc1ccc(C(=O)Nc2cc3c(cc2N2CCCCC2)n(C)c(=O)n3C)cc1OC	-2.4	.	12.7	12.2	-3.4	-0.4	-4.6	.
COc1ccc(S(=O)(=O)N2CCN(C)CC2)cc1NC(=O)c1ccccc1	-3.3	-6.1	-10.4	17.8	3.7	-1.5	-3.3	-6.5
Nc1ccccc1-n1nc2ccc3ccccc3c2n1	.	.	.	.	.	-7.2	.	.
O=C(CCNc1ccc(F)cc1)c1cc2ccccc2o1	7.7	14.7	6.8	-35.1	-2.6	-5.9	.	.
